Assay results published in PMC8246815 (Clinical Pharmacology in Drug Development, 2020).
Where two headings read alike, the source gives them in different places.

Experiments:
tardive dyskinesia = details: cited from earlier work
[1] = Safety assessments, study AUS-SD-809-CTP-07; assay type: in vivo, human; details: for Serious AEs: healthy volunteers; for Laboratory parameters, vital signs and physical examination: single or multiple doses
Procedure, shortened: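 Healthy subjects, single 15 mg dose in part 1 and single or repeated 7.5–22.5 mg doses in part 2. Adverse-event monitoring, physical examination, vital signs, standard 12-lead ECG, PHQ-9, C-SSRS and laboratory tests repeated throughout, including 72 h after each dose in part 1. For preliminary QTc assessment, triplicate digital 12-lead ECGs recorded on part 2 dosing days 1 and 4.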

[2] = tested on: chorea associated with Huntington's disease; details: cited from earlier work
[3] = Study AUS-SD-809-CTP-07 part 2: single and repeated; assay type: in vivo, human; details: for α-HTBZ Cmin / (α+β)-HTBZ Cmin / β-HTBZ Cmin: steady state, mean (CV%); for α-HTBZ Cmin: 0-12 h; for Linear regression model slope (zero intercept) / Power regression model α (parameter = α × dose^β) / Power regression model β (exponent of dose): deutetrabenazine fed
Procedure, shortened: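 Two groups of 12 healthy subjects over 20 days; the second group dosed ≥7 days after the first. Test compound given at 7.5, 15 and 22.5 mg after a standard meal; non-deuterated reference 25 mg fasted. Single doses on days 1 and 4, ≥72 h apart, with full plasma profiles. Dosing every 12 h from day 7 for 3.5 days, with predose troughs used to confirm steady state. Cmin taken as the minimum over 0–12 h. Power (parameter = α × dose^β) and zero-intercept linear regressions fitted to single-dose AUCinf, steady-state AUC0-12 and Cmax.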

[4] = assay type: in vivo, human
Procedure, shortened: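 Healthy subjects given 18 mg test compound after a standard meal or after a high-fat meal. For the dose-proportionality arms, doses of 6, 12, 18 and 24 mg were given with a standard meal and compared as dose-normalised parameters. Plasma dihydro metabolites analysed by non-compartmental Cmax, AUC0-t and AUCinf. ANOVA on ln values; geometric mean ratios with 90% CI, back-transformed.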

[5] = assay type: in vivo, human; details: for Total (α+β)-HTBZ AUC0-t / Total (α+β)-HTBZ AUCinf / Total (α+β)-HTBZ Cmax / Total (α+β)-HTBZ T1/2 / α-HTBZ AUC0-t / α-HTBZ AUCinf / α-HTBZ Cmax / β-HTBZ AUC0-t / β-HTBZ AUCinf / β-HTBZ Cmax / β-HTBZ T1/2 / Total (α+β)-HTBZ Tmax / α-HTBZ Tmax / β-HTBZ Tmax: deutetrabenazine 15 mg single dose; for Total (α+β)-HTBZ AUC0-t / Total (α+β)-HTBZ AUCinf / Total (α+β)-HTBZ Cmax / Total (α+β)-HTBZ T1/2 / α-HTBZ AUC0-t / α-HTBZ AUCinf / α-HTBZ Cmax / β-HTBZ AUC0-t / β-HTBZ AUCinf / β-HTBZ Cmax / β-HTBZ T1/2: mean (CV%); for Total (α+β)-HTBZ Tmax / α-HTBZ Tmax / β-HTBZ Tmax: median (range); for Plasma concentrations of the parent compound: single administration of 15 mg deutetrabenazine or 25 mg tetrabenazine tablets, LLOQ 0.100 ng/mL
Procedure, shortened: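 Randomised crossover in 25 healthy subjects, five periods over 17 days, all in clinic. Single oral dose: 15 mg of each of two test-compound tablet formulations, fed or fasted, or 25 mg non-deuterated reference fasted. Fasted means an overnight fast of ≥10 h; fed means an FDA-definition high-fat (50% calories), 800–1000 calorie meal. Plasma dihydro metabolites sampled predose and over 72 h; values below LLOQ set to LLOQ where flanked by measurable ones. Non-compartmental AUC and Cmax; ANOVA on ln values (subject, period, treatment); back-transformed geometric mean ratios with 90% CI.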

[6] = tested on: chorea in patients with HD; details: 12 weeks; cited from earlier work
VMAT2 = details: cited from earlier work
[7] = deutetrabenazine 7.5 mg twice daily fed
[8] = deutetrabenazine 15 mg twice daily fed
[9] = deutetrabenazine 22.5 mg twice daily fed
[10] = total (α+β)-HTBZ AUC0-12 (steady state)
[11] = total (α+β)-HTBZ AUCinf (single dose)
[12] = deutetrabenazine 18 mg high-fat/high-calorie meal versus standard meal
[13] = deutetrabenazine 18 mg, high-fat/high-calorie meal
[14] = deutetrabenazine 18 mg, standard meal
[15] = LS geometric mean ratio deutetrabenazine 15 mg fed / tetrabenazine 25 mg fasted
[16] = deutetrabenazine 15 mg high-fat/high-calorie meal versus fasted
[17] = deutetrabenazine 15 mg, high-fat/high-calorie meal

## [2H]C([2H])([2H])Oc1cc2c(cc1OC([2H])([2H])[2H])C1CC(=O)C(CC(C)C)CN1CC2 (stereo not shown) [Deutetrabenazine]
Tardive dyskinesia
  Change in the Abnormal Involuntary Movement Scale scores: significantly reduced TD
[1]
  Serious AEs: No serious AEs
  Laboratory parameters, vital signs and physical examination: no clinically significant abnormalities
[1]; in vivo
  Most frequent AEs reported as possibly drug related: Somnolence and headache
  Subjects with change from predose in QTc of >30 milliseconds: No subject
  Subjects with postdose QTc > 450 milliseconds: No subject
[1]; single 15 mg (part 1) and single/repeated 7.5-22.5 mg (part 2)
  Tolerability: well tolerated
[2]
  Mean difference in total maximal chorea score compared with placebo treatment: −2.5 unit
[2]; weeks 9-12, twice a day, baseline 12.1
  Mean Unified Huntington's Disease Rating Scale total maximal chorea score: 7.7
[3]; [7]
  α-HTBZ Cmin: 7.2 (41) ng/mL
  (α+β)-HTBZ Cmin: 10.1 (48) ng/mL
  β-HTBZ Cmin: 2.8 (71) ng/mL
[3]; [8]
  α-HTBZ Cmin: 15.6 (37) ng/mL
  (α+β)-HTBZ Cmin: 21.1 (41) ng/mL
  β-HTBZ Cmin: 5.5 (54) ng/mL
[3]; [9]
  α-HTBZ Cmin: 26.3 (40) ng/mL
  (α+β)-HTBZ Cmin: 39.5 (59) ng/mL
  β-HTBZ Cmin: 13.1 (102) ng/mL
[3]; single-dose and repeated deutetrabenazine administration
  Exposure to β-HTBZ relative to α-HTBZ: approximately one‐third
[3]; [10]
  Linear regression model slope (zero intercept): 32.4
  Power regression model α (parameter = α × dose^β): 17.8
  Power regression model β (exponent of dose): 1.2
[3]; [11]
  Linear regression model slope (zero intercept): 26.9
  Power regression model α (parameter = α × dose^β): 17.0
  Power regression model β (exponent of dose): 1.1
[4]; [12]
  Total (α+β)-HTBZ AUC0-t % ratio: 107.0%
  Total (α+β)-HTBZ AUCinf % ratio: 106.4%
  Total (α+β)-HTBZ Cmax % ratio: 104.2%
  Total (α+β)-HTBZ T1/2 % ratio: 101.8%
[4]; [13]
  Total (α+β)-HTBZ AUC0-t, LS mean: 408 ng·h/mL
  Total (α+β)-HTBZ AUCinf, LS mean: 419 ng·h/mL
  Total (α+β)-HTBZ Cmax, LS mean: 48.4 ng/mL
[4]; [14]
  Total (α+β)-HTBZ AUC0-t, LS mean: 382 ng·h/mL
  Total (α+β)-HTBZ AUCinf, LS mean: 394 ng·h/mL
  Total (α+β)-HTBZ Cmax, LS mean: 46.5 ng/mL
  Total (α+β)-HTBZ T1/2, LS mean: 9.7 h
[5]; [15]
  Total (α+β)-HTBZ AUC0-t % ratio (90%CI): 126.6 (115.8‐138.4) %
  Total (α+β)-HTBZ AUCinf % ratio (90%CI): 127.7 (116.7‐139.6) %
  Total (α+β)-HTBZ Cmax % ratio (90%CI): 51.4 (46.0‐57.4) %
  α-HTBZ AUCinf % ratio (90%CI): 129.7 (118.1‐142.5) %
  α-HTBZ Cmax % ratio (90%CI): 49.3 (44.5‐54.7) %
  β-HTBZ AUC0-t % ratio (90%CI): 117.0 (104.5‐131.1) %
  β-HTBZ AUCinf % ratio (90%CI): 119.9 (105.5‐136.2) %
  β-HTBZ Cmax % ratio (90%CI): 55.3 (47.7‐64.2) %
[5]; deutetrabenazine 15 mg high-fat meal vs fasted
  Increase of AUCinf of (α+β)-HTBZ with food: about 11%
[5]; [16]
  Total (α+β)-HTBZ AUC0-t % ratio: 111.5%
  Total (α+β)-HTBZ AUCinf % ratio: 110.6%
  Total (α+β)-HTBZ Cmax % ratio: 149.7%
  Total (α+β)-HTBZ T1/2 % ratio: 75.3%
[5]; fasted
  Total (α+β)-HTBZ AUC0-t: 263 (45) ng·h/mL
  Total (α+β)-HTBZ AUCinf: 273 (45) ng·h/mL
  Total (α+β)-HTBZ Cmax: 22.5 (36) ng/mL
  Total (α+β)-HTBZ T1/2: 9.4 (25) h
  α-HTBZ AUC0-t: 185 (25) ng·h/mL
  α-HTBZ AUCinf: 196 (24) ng·h/mL
  α-HTBZ Cmax: 14.2(34) ng/mL
  β-HTBZ AUC0-t: 74.2 (108) ng·h/mL
  β-HTBZ AUCinf: 81.4 (105) ng·h/mL
  β-HTBZ Cmax: 8.43 (48) ng/mL
  β-HTBZ T1/2: 6.6 (56) h
  Total (α+β)-HTBZ Tmax: 2.3 (1.0‐8.0) h
  α-HTBZ Tmax: 2.5 (1.0‐8.0) h
  β-HTBZ Tmax: 2.5 (1.0‐8.0) h
[5]; fed (high-fat meal)
  Total (α+β)-HTBZ AUC0-t: 296 (48) ng·h/mL
  Total (α+β)-HTBZ AUCinf: 305 (46) ng·h/mL
  Total (α+β)-HTBZ Cmax: 33.3 (33) ng/mL
  Total (α+β)-HTBZ T1/2: 7.0 (23) h
  α-HTBZ AUC0-t: 207 (30) ng·h/mL
  α-HTBZ AUCinf: 217 (29) ng·h/mL
  α-HTBZ Cmax: 20.8 (27) ng/mL
  β-HTBZ AUC0-t: 85.6 (102) ng·h/mL
  β-HTBZ AUCinf: 102 (92) ng·h/mL
  β-HTBZ Cmax: 12.7 (50) ng/mL
  β-HTBZ T1/2: 4.6 (63) h
  Total (α+β)-HTBZ Tmax: 6.0 (1.5‐8.0) h
  α-HTBZ Tmax: 6.0 (1.0‐8.0) h
  β-HTBZ Tmax: 6.0 (1.5‐8.0) h
[5]; deutetrabenazine 15 mg, fasted
  Total (α+β)-HTBZ AUC0-t, LS mean: 244.6 ng·h/mL
  Total (α+β)-HTBZ AUCinf, LS mean: 254.9 ng·h/mL
  Total (α+β)-HTBZ Cmax, LS mean: 21.2 ng/mL
[5]; [17]
  Total (α+β)-HTBZ AUC0-t, LS mean: 272.8 ng·h/mL
  Total (α+β)-HTBZ AUCinf, LS mean: 282.0 ng·h/mL
  Total (α+β)-HTBZ Cmax, LS mean: 31.7 ng/mL
  Total (α+β)-HTBZ T1/2, LS mean: 6.8 h
[5]; deutetrabenazine fed vs fasted
  Effect of food on exposure to total (α+β)-HTBZ, as measured by AUC: no effect
[5]
  Plasma concentrations of the parent compound: near or at the LLOQ

## COc1cc2c(cc1OC)C1CC(=O)C(CC(C)C)CN1CC2 (stereo not shown) [Tetrabenazine, reference compound]
[1]
  Serious AEs: One serious AE of vessel puncture‐site reaction
  Laboratory parameters, vital signs and physical examination: no clinically significant abnormalities
[1]; in vivo
  Subjects with change from predose in QTc of >30 milliseconds: No subject
  Subjects with postdose QTc > 450 milliseconds: No subject
[6]
  Chorea severity compared with placebo-treated patients: significantly reduced chorea severity
[5]
  Plasma concentrations of the parent compound: near or at the LLOQ

## COc1cc2c(cc1OC)[C@H]1C[C@H](O)[C@H](CC(C)C)CN1CC2 [β‐HTBZ, β‐dihydrotetrabenazine]
VMAT2
  Inhibition of VMAT2: potent inhibitors

## α‐dihydrotetrabenazine [α‐HTBZ]
VMAT2
  Inhibition of VMAT2: potent inhibitors
